Key:
Raji = experiment: Cytotoxicity against human Raji cells after 96 hrs by trypan blue exclusion assay; format: functional, cell-based
How it was run: (§1)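 Cells grown in DMEM or RPMI with 10% FBS and 1 unit/mL penicillin-streptomycin, seeded at 1.0 × 10⁵ cells/mL/well in 6-well dishes; compound added 24 h later at various concentrations. After 96 h of treatment, viable cells counted by trypan blue exclusion in duplicate wells; dose-response end point.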

U-266 = experiment: Cytotoxicity against human U266 cells after 96 hrs by trypan blue exclusion assay; format: functional, cell-based; conditions: U-266, 96 h; how it was run: as §1
[1] = Cytotoxicity against human WM983A cells after 96 hrs by trypan blue exclusion assay; format: functional, cell-based; how it was run: as §1
[2] = Cytotoxicity against multidrug-resistant human 2008/17/4 cells assessed as cell viability after 96 hrs by trypan blue exclusion; format: functional, cell-based; how it was run: as §1
A549 = experiment: Cytotoxicity against human A549 cells after 96 hrs by trypan blue exclusion assay; format: functional, cell-based; conditions: A549, 96 h
How it was run: (§2)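 Cells grown in DMEM or RPMI with 10% FBS and penicillin-streptomycin, seeded at 1.0 × 10⁵ cells/mL/well in 6-well dishes. Compound added at a range of concentrations 24 h after seeding. Viable cells counted by trypan blue exclusion from duplicate wells after 96 h of exposure; dose-response end point.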

HL-60 = experiment: Cytotoxicity against human HL60 cells after 96 hrs by trypan blue exclusion assay; format: functional, cell-based; conditions: HL-60, 96 h; how it was run: as §2
2008 = experiment: Cytotoxicity against human 2008 cells assessed as cell viability after 96 hrs by trypan blue exclusion; format: functional, cell-based; conditions: Homo sapiens, 2008, 96 h; how it was run: as §2
NCI-H187 = experiment: Cytotoxicity against human NCI-H187 cells after 96 hrs by trypan blue exclusion assay; format: functional, cell-based; conditions: NCI-H187, 96 h; how it was run: as §2
[3] = Cytotoxicity against human WM793 cells after 96 hrs by trypan blue exclusion assay; format: functional, cell-based; conditions: WM793, 96 h; how it was run: as §1
Bel-7402 = experiment: Cytotoxicity against human Bel7402 cells after 96 hrs by trypan blue exclusion assay; format: functional, cell-based; conditions: Bel-7402, 96 h; how it was run: as §2
OVCAR-3 = experiment: Cytotoxicity against human OVCAR3 cells after 96 hrs by trypan blue exclusion assay; format: functional, cell-based; conditions: OVCAR-3, 96 h; how it was run: as §2
Mus musculus = experiment: Toxicity against NCR-nu/nu, Taconic mouse xenografted with human BT20 cells assessed as decrease in body weight at 200 mg/kg, ip administered every other day for 22 days; format: organism-based, BT-20; set-up: dose 200 mg/kg, route intraperitoneal; scale not given: the % may be the effect or the level left; conditions: in vivo, 528 h
How it was run: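 Female athymic nude mice bearing subcutaneous BT20 hind-leg xenografts (0.5–1.0 × 10⁷ cells) grouped about 14 days later at ~70 mm³ (N=9). Dosed 200 mg/kg in PBS or PBS alone, Q2D × 20; methods state tail-vein IV, legend states IP. Body weight recorded at each tumor measurement, three times weekly; observed for toxicity signs; mean ± SEM.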

HCT-15 = experiment: Cytotoxicity against human HCT15 cells after 96 hrs by trypan blue exclusion assay; format: functional, cell-based; conditions: HCT-15, 96 h; how it was run: as §2
KB = experiment: Cytotoxicity against human KB cells after 96 hrs by trypan blue exclusion assay; format: functional, cell-based; how it was run: as §2
[4] = Cytotoxicity against human DND1A cells after 96 hrs by trypan blue exclusion assay; format: functional, cell-based; how it was run: as §2
HFL1 = experiment: Cell cycle arrest in human HFL1 cells assessed as accumulation at G1 phase at 0.1 to 1 uM after 24 hrs by propidium iodide staining-based flow cytometric analysis; format: ADME; conditions: hfl1, 24 h
How it was run: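 DMEM with 10% FBS; 1.0 × 10⁶ cells/dish, treated 24 h after plating and harvested 24 h after treatment. Trypsinized cells were pooled with floating cells, PBS-washed and fixed in ice-cold 70% ethanol for ≥24 h. Cells were stained with propidium iodide plus RNase A for 30 min at 37 °C. DNA content was read by flow cytometry with cell-cycle modelling.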

HUVEC = experiment: Cytotoxicity against HUVEC after 96 hrs by trypan blue exclusion assay; format: cell-based; conditions: Homo sapiens; how it was run: as §2
BT-474 = experiment: Cytotoxicity against human BT474 cells after 96 hrs by trypan blue exclusion assay; format: functional, cell-based; conditions: BT-474, 96 h; how it was run: as §2
DLD-1 = experiment: Cytotoxicity against human DLD1 cells after 96 hrs by trypan blue exclusion assay; format: functional, cell-based; conditions: DLD-1, 96 h; how it was run: as §2
CCRF-CEM = experiment: Cytotoxicity against human CEM cells assessed as cell viability after 96 hrs by trypan blue exclusion; format: functional, cell-based; how it was run: as §2
PC-3 = experiment: Cytotoxicity against human PC3 cells after 96 hrs by trypan blue exclusion assay; format: functional, cell-based; conditions: PC-3, 96 h; how it was run: as §2
Daudi = experiment: Cytotoxicity against human Daudi cells after 96 hrs by trypan blue exclusion assay; format: functional, cell-based; how it was run: as §2
U-937 = experiment: Cytotoxicity against human U937 cells after 96 hrs by trypan blue exclusion assay; format: functional, cell-based; conditions: U-937, 96 h; how it was run: as §1
[5] = Cytotoxicity against human MES-SA cells assessed as cell viability after 96 hrs by trypan blue exclusion; format: functional, cell-based; how it was run: as §2
SK-BR-3 = experiment: Cytotoxicity against human SKBR3 cells after 96 hrs by trypan blue exclusion assay; format: functional, cell-based; conditions: SK-BR-3, 96 h; how it was run: as §1
MDA-MB-157 = experiment: Cytotoxicity against human MDA-MB-157 cells after 96 hrs by trypan blue exclusion assay; format: functional, cell-based; conditions: MDA-MB-157, 96 h; how it was run: as §2
BT-20 = experiment: Antitumor activity in human BT20 cells xenografted in NCR-nu/nu, Taconic mouse assessed as decrease in tumor volume at 200 mg/kg, ip administered every other day for 22 days relative to control; format: functional; conditions: route intraperitoneal
How it was run: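 Female athymic NCR-nu/nu mice received 0.5–1.0 x10⁷ BT20 cells subcutaneously in the hind leg. Dosing began about 14 days later, with tumors near 70 mm³. Groups of N=9 got 200 mg/kg in PBS or PBS vehicle, Q2D x 20. Two tumor dimensions were measured by caliper three times weekly, and V = L×S²×π/6. Body weight and toxicity signs were tracked. Group means ±SEM.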

[6] = Cytotoxicity against multidrug-resistant human MES-SA/Dx5 cells assessed as cell viability after 96 hrs by trypan blue exclusion; format: functional, cell-based; conditions: MES-SA/Dx5, 96 h; how it was run: as §1
RPMI-7951 = experiment: Cytotoxicity against human RPMI7951 cells after 96 hrs by trypan blue exclusion assay; format: functional, cell-based; conditions: RPMI-7951, 96 h; how it was run: as §1

In the case of COc1cc(OC)c(/C=C/S(=O)(=O)Cc2ccc(OC)c(NCC(=O)[O-])c2)c(OC)c1.[Na+] [RIGOSERTIB SODIUM], the IC50 (Raji) is reported as 75 nM, the IC50 (U-266) is reported as 25 nM and the IC50 [1] is reported as 40 nM. For the same compound, the IC50 [2] was 100 nM, the IC50 (A549) was 90 nM and the IC50 (HL-60) was 20 nM. It also gave an IC50 2008 of 150 nM, an IC50 (NCI-H187) of 80 nM and an IC50 [3] of 75 nM. For the same compound, the IC50 (Bel-7402) was 100 nM, the IC50 (OVCAR-3) was 75 nM and the Activity (Mus musculus) was under 10%. For the same compound, the IC50 (HCT-15) was 90 nM, the IC50 (KB) was 70 nM and the IC50 [4] was 75 nM. The Activity (HFL1) was “Toxic”, the IC50 (HUVEC) was over 100000 nM and the IC50 (BT-474) was 50 nM. It also gave an IC50 (DLD-1) of 150 nM, an IC50 (CCRF-CEM) of 100 nM and an IC50 (PC-3) of 150 nM. The IC50 (Daudi) was 150 nM, the IC50 (U-937) was 10 nM and the IC50 [5] was 100 nM. For the same compound, the IC50 (SK-BR-3) was 75 nM, the IC50 (MDA-MB-157) was 75 nM and the “fold change (FC)” value (BT-20) was 2.5. The IC50 [6] was 100 nM and the IC50 (RPMI-7951) was 25 nM.

Reference: ChEMBL document CHEMBL2010670, “Discovery of a clinical stage multi-kinase inhibitor sodium (E)-2-{2-methoxy-5-[(2',4',6'-trimethoxystyrylsulfonyl)methyl]phenylamino}acetate (ON 01910.Na): synthesis, structure-activity relationship, and biological activity” (J Med Chem, 2011)
